Screening data from PubChem.
An excerpt weighted towards active compounds, which were near 4.6% of everything screened.
OX1R antag-1: OX1R (human) antagonism. O43613. OX1R-expressing cells, FRET antagonist read-out. inhibition, % at 6.6 µM. 330,000 tested, 1.8% active. AID 485270; in the data active means inhibition mostly above about 38%, no sharp cut-off; inactive means mostly below about 40%;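 further: 0% = agonist challenge alone and 100% = reference antagonist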
TAAR1 ag: human TAAR1 agonism | Q96RJ0 | CHO RD-HGA16 TAAR1, Fluo-8 calcium fluorescence; vehicle wells 0%, saturating PEA agonist 100% | activation, % at 3 µM | 360,000 tested, 0.99% active | AID 624467;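 active means activation above the mean activation of all test compounds in the run plus 3 SD, cut at about 38% in these data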
Target sequence (Q96RJ0 whole entry, looked up): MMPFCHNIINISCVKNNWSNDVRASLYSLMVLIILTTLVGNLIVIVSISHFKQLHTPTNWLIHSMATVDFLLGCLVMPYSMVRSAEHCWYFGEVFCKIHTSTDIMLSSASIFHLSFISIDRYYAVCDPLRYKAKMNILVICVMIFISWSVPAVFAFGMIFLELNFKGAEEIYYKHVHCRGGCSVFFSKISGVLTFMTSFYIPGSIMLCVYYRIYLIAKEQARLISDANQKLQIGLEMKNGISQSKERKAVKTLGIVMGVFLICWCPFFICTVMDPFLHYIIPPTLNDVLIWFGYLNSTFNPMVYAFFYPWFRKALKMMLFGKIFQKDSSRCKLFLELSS
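System: CHO-derived RD-HGA16 cells with stable Gα16 and human TAAR1 / Times: 17-24 h plating, Fluo-8 75 min 37 °C, 30 min RT / Technique: calcium-sensitive Fluo-8 signal, excitation 470-495, emission 515-575 nm / Measure: % activation relative to PEA EC100 response / Benchmarks: DMSO and PEA EC100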
CHO parental Ca: counter-screen for OX1R antagonists: effect in parental CHO cells; parental CHO-K1, ATP-induced calcium, Fluo-8 fluorescence; 330,000 tested, 0.63% active; AID 463079; inhibition, % at 5.6 µM;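 active means inhibition above that plate's mean sample inhibition plus 3 SD, cut at about 26% in these data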;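 further: 0% = ATP-challenged DMSO wells and 100% = DMSO wells without ATP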
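Assay system: untransfected parental CHO cell line. Also added: ATP agonist challenge. Dosing: one dose, 5.6 µM nominal. Measured by: Fluo-8 fluorescence. Read-out: % inhibition. Benchmarks: ATP wells versus no-ATP DMSO wells. Repeats: no replicates.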
GPR7 antag: antagonists of human GPR7 (neuropeptides B/W receptor 1); P48145; GPR7-expressing cells, fluorescence antagonist assay; AID 1861; 290,000 tested, 1.1% active; inhibition, % at 4.4 µM; in the data active means inhibition above about 16%, passing the limit was not always enough;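 further: cells stimulated with the agonist NPW; 0% = agonist with vehicle and 100% = vehicle without agonist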
Target sequence (P48145 whole entry, looked up): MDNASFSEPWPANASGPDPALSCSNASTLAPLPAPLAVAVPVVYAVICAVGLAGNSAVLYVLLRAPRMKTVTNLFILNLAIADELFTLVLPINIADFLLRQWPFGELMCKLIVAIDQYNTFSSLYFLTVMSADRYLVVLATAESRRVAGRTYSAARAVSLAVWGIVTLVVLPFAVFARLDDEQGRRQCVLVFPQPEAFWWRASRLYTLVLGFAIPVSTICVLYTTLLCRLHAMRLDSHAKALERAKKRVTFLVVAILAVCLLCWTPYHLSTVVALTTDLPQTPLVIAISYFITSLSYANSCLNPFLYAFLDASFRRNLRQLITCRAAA
TAAR1 antagonist: human TAAR1 antagonism; Q96RJ0; CHO RD-HGA16 TAAR1, Fluo-8 calcium fluorescence, antagonist; inhibition, % at 3 µM; 360,000 tested, 1.5% active;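 active means inhibition above a per-plate cutoff, the mean inhibition of test compounds on that plate plus 3 SD, cut at about 49% in these data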;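 further: 0% = DMSO plus EC80 beta-PEA response and 100% = DMSO alone without agonist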
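Test system: hTAAR1-expressing CHO RD-HGA16 cells, Gα16-coupled; Probe or stimulus: EC80 β-phenethylamine stimulus; Compound dosing: single nominal final test compound concentration of 3 µM; Timing: 140 s kinetic read after compound, 140 s after agonist; Signal: Fluo-8 calcium-sensitive fluorescence; Measure: % inhibition of agonist calcium response; Controls: DMSO and EC80 PEA controls.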
OX1R antag-2: human HCRTR1 antagonism | CHO/OX1R cells, Fluo-8 calcium fluorescence, orexin A | O43613 | 330,000 tested, 0.43% active | inhibition, % at 5 µM;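 active means inhibition above its plate's threshold, mean inhibition of all tested compounds on the plate plus 3 SD, cut at about 37% in these data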;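 further: 0% = orexin A challenge wells and 100% = SB-334867-A antagonist wells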
Numbers without * were called inactive; x = no result shown.

SMILES	OX1R antag-1	TAAR1 ag	CHO parental Ca	GPR7 antag	TAAR1 antagonist	OX1R antag-2
Cc1ccc2sc(NC(=O)c3cccc(N4C(=O)CCC4=O)c3)nc2c1C	26	48*	11	4	45	11
O=C(O)C1CCN(S(=O)(=O)c2ccc3[nH]ccc3c2)CC1	x	4	x	x	-11	x
CC(C)Cc1ccc(S(=O)(=O)NCC2CCCO2)cc1 (stereo unspecified)	3	0	-7	-15	11	-20
CCOCCCNc1nc2c(C)cccn2c(=O)c1/C=C1\SC(=S)N(C(C)CC)C1=O (stereo unspecified)	0	12	26	-7	-2	45*
CC(C)(C)OC(=O)NCCc1onc(-c2cccc([N+](=O)[O-])c2)c1C(=O)O	x	0	x	x	-13	x
Cc1ccccc1-n1nc2c(c1NC(=O)c1cc3ccccc3oc1=O)CS(=O)C2 (stereo unspecified)	46*	x	-14	-16	x	-14
Cc1[nH]nc(-c2cccnc2)c1N=NN(C)C	x	1	x	x	-7	x
CCOC(=O)c1cc(-c2ccccc2)n(CCC(=O)O)c1C	2	9	-9	-2	2	-10
Cc1cccc(C)c1NC(=O)C(C1CC1)n1c(-c2ccc(C(F)(F)F)cc2)nc2ccccc21 (stereo unspecified)	x	-2	x	x	-14	x
CCc1ccc([C@@H]2CC=C(C(=O)O)[C@H](c3cccc(Cl)c3)N2S(=O)(=O)c2ccc(C)cc2)cc1	71*	5	-16	x	29	22
O=C(Nc1ccc2c(c1)OCO2)Nc1ccc2c(c1)OCO2	5	12	-2	-13	-13	-8
NC(=O)c1ccccc1NS(=O)(=O)c1cccs1	13	10	-15	-1	-15	12
COc1ccc(NC(=O)c2cc(-c3ccncc3)nc3ccccc23)c(OC)c1	7	12	-25	x	42	-34
COc1cc(/C=C/C(=O)OCC(=O)N2c3ccccc3NC(=O)C2(C)C)cc(OC)c1OC	39*	27	-8	x	64*	12
COCC(C)n1c(SCC(=O)N2CCCCC2)nc2ccccc2c1=O (stereo unspecified)	-8	7	-27	13	1	-31
COc1ccccc1N(CC(=O)NCCSCc1ccco1)S(=O)(=O)c1ccccc1	51*	8	-34	-3	39	23
CCOC(=O)C1(C)CCCN1C(=O)c1csnn1 (stereo unspecified)	x	1	x	x	-28	x
CCCn1nc(NS(=O)(=O)c2cccc3nonc23)c2cc3cc(C)ccc3nc21	33	0	-16	-8	-9	-11
COc1cccc(CNC(=O)[C@@H]2CCCN2C(=O)[C@H]2CCCCN2S(=O)(=O)c2ccc(OC)c(C)c2)c1	x	2	x	x	-18	x
COc1ccc(N(C)S(=O)(=O)c2cccc(C(=O)Nc3nc4ccccc4[nH]3)c2)cc1	20	9	-1	14	55*	-16
CC(OC(=O)C1CCN(S(=O)(=O)c2ccc(C(C)(C)C)cc2)CC1)C(=O)N(C)C1CCCCC1 (stereo unspecified)	x	9	x	x	-10	x
N#Cc1cc2nc(O)c(O)nc2cc1[N+](=O)[O-]	76*	-1	1	x	4	12
O=C(CCn1nc(-c2ccccc2)c2ccccc2c1=O)N1CCN(c2ccccc2)CC1	62*	8	-26	-7	-4	12
Cc1cc(=O)[nH]c(SCC(=O)Nc2ccc(N3CCCCC3)cc2)n1	9	-2	43*	x	-1	37
O=[N+]([O-])c1ccc(N2CCc3ccccc3C2)cc1	52*	7	-4	-10	4	5
SMILES	OX1R antag-1	TAAR1 ag	CHO parental Ca	GPR7 antag	TAAR1 antagonist	OX1R antag-2
Cc1ccc(Cl)cc1N1CCN(C(=O)c2ccc(NS(=O)(=O)c3c(C)noc3C)cc2)CC1	41	1	44*	5	27	26
CC(=O)OCCn1c([N+](=O)[O-])cnc1C=[N+]([O-])C1CCCCC1	x	0	x	x	-11	x
Cn1nc(OC(=O)Nc2ccc(Cl)cc2)cc1C(F)(F)F	20	x	38*	-3	x	9
Cc1cc(C)n2nc(N)c(N=Nc3cccc(Cl)c3)c2n1	51*	5	-3	-4	5	-17
Cc1nc2c(-c3ccc(Cl)cc3)cnn2c(N)c1-c1ccc(F)cc1	15	1	1	-8	7	-23
COc1ccccc1-c1nnc2sc(-c3ccc(N(C)C)cc3)nn12	69*	-2	-19	18	0	14
COc1ccc(N2CCc3c(C)nc4c(OC)cccc4c32)cc1	70*	1	6	6	-28	-5
CC(C)N1CCN(c2ccncc2S(=O)(=O)N2CCN(C)CC2)CC1	x	0	x	x	5	x
COCCNC(=O)c1cc(-c2ccccc2)n(CC2CC(c3ccc(OC)cc3)=NO2)n1 (stereo unspecified)	8	20	-7	x	53*	-17
COc1ccc(NC(=O)Nc2ccc3c(c2)C(=O)N([C@H](C)CO)C[C@H](C)[C@H](CN(C)C)OCCCC[C@@H](C)O3)cc1	x	4	x	x	-2	x
COc1ccc(C(=O)ON=C(C)c2nccs2)cc1	x	1	x	x	2	x
COc1ccccc1N(CC(=O)NCCSCc1ccccc1)S(=O)(=O)c1ccccc1	x	7	x	x	65*	x
C=CCSc1nc(N)c2c(C)c(C)sc2n1	46*	3	-13	-9	9	-13
COC(=O)C1CCCCN1C(=O)c1ccc2oc(Cc3ccccc3)nc2c1 (stereo unspecified)	x	14	x	-15	-30	x
O=C(NCC(c1ccco1)N1CCOCC1)c1ccc([N+](=O)[O-])cc1 (stereo unspecified)	67*	4	-9	5	-9	-4
O=C1Nc2ccc(Cl)cc2[C@@](C#CC2CC2)(C(F)(F)F)O1	20	x	48*	-24	x	14
O=C(COc1ccc(-n2cnnn2)cc1)Nc1ccc(F)c(F)c1F	2	8	30*	x	18	-73
CC(C)c1c(C(=O)N/N=C/c2ccncc2)nnn1-c1nonc1N	11	3	14	6	11	-13
O=C1C(CCc2ccccc2)ON=C(c2cnccn2)N1Cc1ccc(F)cc1 (stereo unspecified)	x	0	x	x	30	x
COC(=O)c1sc(S(=O)(=O)N2CCCCC2C)c(C(=O)OC)c1C (stereo unspecified)	17	-1	-21	x	-10	-29
COc1cccc(NC(=O)COc2ccc(Br)c(C)c2)c1	7	1	-4	-4	2	-1
O=C(/C=C/c1ccc([N+](=O)[O-])cc1)OCC(=O)N1CCCC1	45*	3	-17	x	-20	-14
